Laboratory results: ChEMBL document CHEMBL4229377, “Design, synthesis and bioevaluation of 1,2,3,9-tetrahydropyrrolo[2,1-b]quinazoline-1-carboxylic acid derivatives as potent neuroprotective agents” (Eur J Med Chem, 2018)
The source made the active and inactive calls. No cut-off for these calls is given here.

Assays:
[1] = test system: SH-SY5Y; assay: Neuroprotective activity against NMDA-induced cell damage in human SH-SY5Y cells assessed as cell viability at 10 uM preincubated for 6 hrs followed by NMDA addition and measured after 30 mins by MTT assay (reference value: 58.7 +/- 2.3%); assay type: functional; settings: read-out: Activity
[2] = test system: SH-SY5Y; assay: Neuroprotective activity against NMDA-induced cell damage in human SH-SY5Y cells assessed as cell viability at 1 uM preincubated for 6 hrs followed by NMDA addition and measured after 30 mins by MTT assay (reference value: 58.7 +/- 2.3%); assay type: functional; settings: read-out: Activity
[3] = test system: SH-SY5Y; assay: Neuroprotective activity against NMDA-induced cell damage in human SH-SY5Y cells assessed as cell viability at 0.1 uM preincubated for 6 hrs followed by NMDA addition and measured after 30 mins by MTT assay (reference value: 58.7 +/- 2.3%); assay type: functional; settings: read-out: Activity
[4] = test system: SH-SY5Y; assay: Neuroprotective activity against NMDA-induced cell damage in human SH-SY5Y cells assessed as cell viability at 100 uM preincubated for 6 hrs followed by NMDA addition and measured after 30 mins by MTT assay (reference value: 58.7 +/- 2.3%)
[5] = Metabolic stability in human liver microsomes assessed as parent compound remaining at 10 uM after 60 mins in absence of NADPH; assay type: ADME, microsome; settings: read-out: Stability
Summary of the method: (§1)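 Human liver microsomes were incubated for 60 min with an NADPH regenerating system to derive T1/2 and CL (µL/min/mg). A no-cofactor sample, with buffer replacing NADPH, was run alongside over 60 min to give % parent remaining.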

[6] = Clearance in human liver microsomes at 10 uM preincubated for 10 mins followed by NADPH addition and measured up to 60 mins; assay type: ADME, microsome; settings: read-out: CLH; summary of the method: as §1
[7] = Half life in human liver microsomes at 10 uM preincubated for 10 mins followed by NADPH addition and measured up to 60 mins; assay type: ADME, microsome; summary of the method: as §1
[8] = target: Glutamate receptor ionotropic, NMDA 2B (Homo sapiens) (UniProt Q13224); assay: Antagonist activity at NR2B NMDA receptor in human SH-SY5Y cells assessed as inhibition of NMDA-induced decrease in ERK1/2 phosphorylation at 0.1 to 10 uM preincubated for 6 hrs followed by NMDA addition and measured after 30 mins by Western blot analysis; assay type: cell-based
Summary of the method: (§2)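 SH-SY5Y lysates were analysed by Western blot for NR2B expression and for p-ERK1/2 relative to total ERK. Data are means ± S.E.M., n = 3, compared against control and NMDA-treated groups.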

[9] = target: Glutamate receptor ionotropic, NMDA 2B (Homo sapiens) (UniProt Q13224); assay: Antagonist activity at NR2B NMDA receptor in human SH-SY5Y cells assessed as inhibition of NMDA-induced intracellular Ca2+ influx at 10 uM incubated for 3 hrs prior to fluo-3AM dye addition for 30 mins followed by NMDA addition and measured every 5 secs by laser scanning confocal microscopic analysis; assay type: cell-based
Summary of the method: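 SH-SY5Y cells were loaded with fluo-3 AM, and cytoplasmic Ca²⁺ was followed as green fluorescence by laser scanning confocal microscopy over time. NMDA was added at 2 mM final to cells with or without compound pretreatment; n = 9 cells per group.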

[10] = test system: SH-SY5Y; assay: Down regulation of NMDA-induced NR2B level in human SH-SY5Y cells at 0.1 to 10 uM preincubated for 6 hrs followed by NMDA addition and measured after 30 mins by Western blot analysis; assay type: functional, cell-based; summary of the method: as §2

Sequence of Glutamate receptor ionotropic, NMDA 2B (Homo sapiens) (Q13224 27-1484 limits assumed): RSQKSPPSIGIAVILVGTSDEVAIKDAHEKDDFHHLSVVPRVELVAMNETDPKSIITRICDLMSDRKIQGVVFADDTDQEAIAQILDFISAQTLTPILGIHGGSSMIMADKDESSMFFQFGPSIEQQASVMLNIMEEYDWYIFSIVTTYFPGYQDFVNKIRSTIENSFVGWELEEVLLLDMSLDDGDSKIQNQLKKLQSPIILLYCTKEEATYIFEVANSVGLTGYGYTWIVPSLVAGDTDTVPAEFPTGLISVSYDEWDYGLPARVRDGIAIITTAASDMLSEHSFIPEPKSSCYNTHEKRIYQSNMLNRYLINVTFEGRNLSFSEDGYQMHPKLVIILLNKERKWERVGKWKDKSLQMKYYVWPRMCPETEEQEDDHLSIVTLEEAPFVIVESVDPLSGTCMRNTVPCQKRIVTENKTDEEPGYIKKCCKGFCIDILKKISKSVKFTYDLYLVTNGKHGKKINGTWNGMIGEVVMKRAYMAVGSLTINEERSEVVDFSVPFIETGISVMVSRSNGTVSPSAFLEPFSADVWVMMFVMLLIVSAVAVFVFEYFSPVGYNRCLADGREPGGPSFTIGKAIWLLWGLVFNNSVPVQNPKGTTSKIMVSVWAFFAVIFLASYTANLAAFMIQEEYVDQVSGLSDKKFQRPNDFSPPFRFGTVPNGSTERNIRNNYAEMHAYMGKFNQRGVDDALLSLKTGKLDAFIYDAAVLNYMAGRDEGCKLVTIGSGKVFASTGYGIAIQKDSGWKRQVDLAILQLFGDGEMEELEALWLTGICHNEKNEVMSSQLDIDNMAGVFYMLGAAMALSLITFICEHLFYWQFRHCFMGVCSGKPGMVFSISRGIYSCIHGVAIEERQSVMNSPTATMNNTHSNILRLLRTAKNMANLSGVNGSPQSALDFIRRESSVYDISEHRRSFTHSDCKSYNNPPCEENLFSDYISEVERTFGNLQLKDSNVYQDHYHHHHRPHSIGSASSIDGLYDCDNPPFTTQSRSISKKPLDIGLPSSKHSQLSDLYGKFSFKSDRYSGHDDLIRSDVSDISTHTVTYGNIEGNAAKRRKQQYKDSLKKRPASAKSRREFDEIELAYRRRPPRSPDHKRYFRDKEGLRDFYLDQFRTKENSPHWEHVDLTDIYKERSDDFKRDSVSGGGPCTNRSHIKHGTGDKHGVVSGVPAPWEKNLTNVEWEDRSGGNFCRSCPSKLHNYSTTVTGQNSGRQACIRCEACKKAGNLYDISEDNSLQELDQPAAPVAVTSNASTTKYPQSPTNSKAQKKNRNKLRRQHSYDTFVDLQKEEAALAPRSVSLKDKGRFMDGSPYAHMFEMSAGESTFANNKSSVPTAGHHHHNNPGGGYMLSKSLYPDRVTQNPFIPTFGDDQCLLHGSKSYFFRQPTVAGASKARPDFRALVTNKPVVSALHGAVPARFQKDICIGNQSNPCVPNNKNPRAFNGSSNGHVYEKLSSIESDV

remaining at 1 h, 10 µM [5] [%] | microsomal CLint at 10 µM [6] [µL/min/mg] | half-life at 10 µM [7] [min] | inhibition [8] | inhibition [9] | Structure (SMILES) | viability at 10 µM [1] [%] | viability at 1 µM [2] [%] | viability at 0.1 µM [3] [%] | Activity [4] [%] | Activity [10]
 |  |  |  |  | O=C(NCCCc1ccccc1)[C@H]1CCC2=Nc3ccc(Br)cc3CN21 | 65.4 | 72.1 | 58.1 | 44.1 | 
 |  |  |  |  | O=C(NCCc1ccc(O)cc1)[C@H]1CCC2=Nc3ccccc3CN21 | 70.5 | 80.7 | 65.2 | 68 | 
 |  |  |  |  | O=C(Nc1ccc(O)cc1)[C@H]1CCC2=Nc3ccccc3CN21 | 69.6 | 67.2 | 65.6 | 73.3 | 
 |  |  |  |  | O=C(NCc1ccc(O)cc1)[C@@H]1CCC2=Nc3ccc(Br)cc3CN21 | 76 | 73.5 | 69 | 60 | 
 |  |  |  |  | O=C(NCc1ccc(O)cc1)[C@H]1CCC2=Nc3ccccc3CN21 | 64.2 | 68 | 65.2 | 60.9 | 
 |  |  |  |  | O=C(N[C@H](CO)Cc1ccccc1)[C@@H]1CCC2=Nc3ccccc3CN21 | 79.6 | 82.6 | 67.1 | 72.4 | 
 |  |  |  |  | O=C(NCCc1ccc(F)cc1)[C@@H]1CCC2=Nc3ccccc3CN21 | 68.1 | 75.4 | 71.4 | 33.5 | 
 |  |  |  |  | COc1ccc(CCNC(=O)[C@@H]2CCC3=Nc4ccccc4CN32)cc1 | 75.1 | 81 | 73 | 60 | 
 |  |  |  |  | O=C(NCc1ccccc1)[C@@H]1CCC2=Nc3ccccc3CN21 | 70.5 | 71.6 | 68.4 | 64.4 | 
 |  |  |  |  | COc1ccc(CNC(=O)[C@H]2CCC3=Nc4ccccc4CN32)cc1 | 76.2 | 70.7 | 66.6 | 58.4 | 
 |  |  |  |  | COc1ccc(CNC(=O)[C@@H]2CCC3=Nc4ccc(Br)cc4CN32)cc1 | 74.3 | 68.8 | 60.4 | 55.3 | 
 |  |  |  |  | O=C(NCc1ccc(F)cc1)[C@@H]1CCC2=Nc3ccccc3CN21 | 78.9 | 72.6 | 67.1 | 63.2 | 
 |  |  |  |  | N=C(NCc1ccc(O)cc1)[C@@H]1CCC2=Nc3ccccc3CN21 | 70.2 | 69.2 | 61.6 | 64.3 | 
 |  |  |  |  | O=C(NCCCc1ccccc1)[C@H]1CCC2=Nc3ccccc3CN21 | 70.2 | 71.6 | 62.2 | 42 | 
 |  |  |  |  | O=C(NCCc1ccccc1)[C@@H]1CCC2=Nc3ccccc3CN21 | 80 | 77.6 | 73.7 | 57.5 | 
 |  |  |  |  | O=C(OCc1ccccc1)[C@@H]1CCC2=Nc3ccccc3CN21 | 66.1 | 65.5 | 61 | 57.4 | 
 |  |  |  |  | O=C(Nc1ccc(O)cc1)[C@@H]1CCC2=Nc3ccc(Br)cc3CN21 | 68 | 66.2 | 62.9 | 68.4 | 
 |  |  |  |  | O=C(Nc1ccc(O)cc1)[C@@H]1CCC2=Nc3ccccc3CN21 | 70.1 | 68.3 | 67.7 | 70.9 | 
 |  |  |  |  | O=C(NCCc1c[nH]c2ccccc12)[C@@H]1CCC2=Nc3ccccc3CN21 | 80.9 | 72 | 66.2 | 78.2 | 

remaining at 1 h, 10 µM [5] [%] | microsomal CLint at 10 µM [6] [µL/min/mg] | half-life at 10 µM [7] [min] | inhibition [8] | inhibition [9] | Structure (SMILES) | viability at 10 µM [1] [%] | viability at 1 µM [2] [%] | viability at 0.1 µM [3] [%] | Activity [4] [%] | Activity [10]
 |  |  |  |  | Cc1ccc(CNC(=O)[C@@H]2CCC3=Nc4ccccc4CN32)cc1 | 72.5 | 73.4 | 66.2 | 54.5 | 
 |  |  |  |  | O=C(NCc1ccc(F)cc1)[C@H]1CCC2=Nc3ccccc3CN21 | 72.9 | 74.7 | 71.1 | 63.9 | 
 |  |  |  |  | N=C(NCc1ccccc1)[C@@H]1CCC2=Nc3ccccc3CN21 | 68.8 | 68.6 | 61.6 | 66.4 | 
 |  |  |  |  | COc1ccc(NC(=O)[C@@H]2CCC3=Nc4ccccc4CN32)cc1 | 66.4 | 72.7 | 64.7 | 48.4 | 
 |  |  |  |  | COc1ccc(CNC(=N)[C@@H]2CCC3=Nc4ccccc4CN32)cc1 | 66.1 | 65.8 | 64.8 | 56.9 | 
 |  |  |  |  | O=C(NCCCc1ccccc1)[C@@H]1CCC2=Nc3ccc(Br)cc3CN21 | 66.1 | 76.6 | 69.1 | 42.2 | 
 |  |  |  |  | O=C(Nc1ccc(O)cc1)[C@H]1CCC2=Nc3ccc(Br)cc3CN21 | 68.3 | 71.3 | 61.7 | 66 | 
99.3 | 46.3 | 29.9 | Active | Active | O=C(NCCc1ccc(O)cc1)[C@@H]1CCC2=Nc3ccc(Br)cc3CN21 | 84.4 | 80 | 75.8 | 78.6 | Active
 |  |  |  |  | O=C(NCc1ccc(F)cc1)[C@@H]1CCC2=Nc3ccc(Br)cc3CN21 | 70.4 | 70.4 | 64.8 | 60.1 | 
 |  |  |  |  | O=C(NCc1ccc(O)cc1)[C@@H]1CCC2=Nc3ccccc3CN21 | 73.8 | 72 | 67.6 | 70.3 | 
3.2 | 1180 | 1.2 |  |  | COc1ccc(COC(=O)[C@@H]2CCC3=Nc4ccccc4CN32)cc1 | 65.3 | 64.1 | 61.4 | 63.6 | 
 |  |  |  |  | O=C(NCCc1ccc(O)cc1)[C@H]1CCC2=Nc3ccc(Br)cc3CN21 | 78.2 | 74.5 | 67.8 | 81.5 | 
 |  |  |  |  | O=C(NCCCc1ccccc1)[C@@H]1CCC2=Nc3ccccc3CN21 | 63.4 | 71.2 | 67.2 | 30.3 | 
 |  |  |  |  | O=C(Nc1ccccc1)[C@@H]1CCC2=Nc3ccccc3CN21 | 60.4 | 71.4 | 68.7 | 54.6 | 
87.3 | 109 | 12.8 |  |  | C[C@@H]([C@@H](O)c1ccc(O)cc1)N1CCC(Cc2ccccc2)CC1 [(S)-IFENPRODIL] | 79.5 | 72.7 | 71 | 65.1 | 
 |  |  |  |  | O=C(NCc1ccc(O)cc1)[C@H]1CCC2=Nc3ccc(Br)cc3CN21 | 67.4 | 78 | 75 | 56.9 | 
 |  |  |  |  | COc1ccc(CNC(=O)[C@@H]2CCC3=Nc4ccccc4CN32)cc1 | 74.1 | 71.8 | 68.1 | 64.4 | 
 |  |  |  |  | O=C(NCCc1ccc(O)cc1)[C@@H]1CCC2=Nc3ccccc3CN21 | 81.4 | 78.1 | 67.7 | 67.8 | 
